Assays:
[1] = Stability in Wistar rat plasma after 24 hrs; type: ADME, cell-free; conditions: read-out: Stability
In short: (§1)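 50 kBq radiotracer was added to 1 mL of PBS (0.1 M, pH 7.4), ethanol, culture medium (RPMI + 10% FKS + 1% pen/strep) or fresh rat plasma and held at 37 °C for 30 min or 24 h. Samples were analysed by radio-HPLC on a C18 column with a Soerensen buffer (0.01 M, pH 7.4)/methanol gradient; intact tracer is reported as percent.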

[2] = Stability in ethanol after 24 hrs by HPLC; type: physicochemical; conditions: read-out: Stability; in short: as §1
[3] = Lipophilicity log D at pH 7.4; type: physicochemical; conditions: buffer
[4] = Stability in PBS buffer at pH7.4 after 30 mins by HPLC; type: physicochemical; conditions: pH 7.4, read-out: Stability; in short: as §1
Lung = assay: Biodistribution in Wistar rat lung at 0.2 to 0.3 MBq, iv after 5 mins; type: ADME, organism-based; conditions: in vivo
In short: (§2)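 Normal male Wistar rats (180 ± 20 g) given a single iv tail-vein injection of 0.2–0.3 MBq radiotracer in solution containing 1% HSA. Under ether anaesthesia at 5 min p.i., blood was taken by heart puncture and the animals euthanized. Organs were removed, weighed and counted in a calibrated well counter. Results are SUV = (organ activity/organ weight)/(given activity/body weight); mean ± SD, n = 8.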

[5] = Stability in Wistar rat plasma after 30 mins; type: ADME, cell-free; conditions: read-out: Stability; in short: as §1
[6] = Stability in PBS buffer at pH7.4 after 24 hrs by HPLC; type: physicochemical; conditions: pH 7.4, read-out: Stability; in short: as §1
[7] = Stability in ethanol after 30 mins by HPLC; type: physicochemical; conditions: read-out: Stability; in short: as §1
FaDu = assay: Cellular uptake in human FADU cells measured per mg of protein at 25 kBq after 1 hr; type: ADME, cell-based
In short: (§3)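 HT-29 cells in McCoy's 5A and FaDu cells in RPMI 1640, both with 10% FBS, were seeded at 5 × 10⁴ cells/well and left overnight. About 25 kBq radiotracer in 0.25 mL medium was added at 37 °C. Cells were washed three times with ice-cold PBS, lysed in 0.1 M NaOH/1% SDS and gamma-counted. Protein was measured by BCA; results are %ID/mg protein.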

[8] = Stability in cell culture medium after 24 hrs by HPLC; type: physicochemical; conditions: read-out: Stability; in short: as §1
Liver = assay: Biodistribution in Wistar rat liver at 0.2 to 0.3 MBq, iv after 5 mins; type: ADME, organism-based; conditions: in vivo; in short: as §2
Kidney = assay: Biodistribution in Wistar rat kidney at 0.2 to 0.3 MBq, iv after 5 mins; type: ADME, organism-based; conditions: in vivo; in short: as §2
[9] = target: Cyclin-dependent kinase 4 (Homo sapiens, UniProt P11802); assay: Inhibition of CDK4
Sequence of Cyclin-dependent kinase 4 (P11802 whole entry): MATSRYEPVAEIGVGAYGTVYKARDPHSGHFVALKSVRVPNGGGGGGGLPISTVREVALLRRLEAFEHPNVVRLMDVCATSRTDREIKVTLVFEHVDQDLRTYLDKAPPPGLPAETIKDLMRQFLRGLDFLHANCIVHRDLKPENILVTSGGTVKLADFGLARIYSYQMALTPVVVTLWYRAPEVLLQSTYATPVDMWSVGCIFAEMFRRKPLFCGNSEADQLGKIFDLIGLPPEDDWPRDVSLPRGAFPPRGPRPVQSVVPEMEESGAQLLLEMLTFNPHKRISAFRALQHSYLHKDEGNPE

[10] = target: Cyclin-dependent kinase 2 (Homo sapiens, UniProt P24941); assay: Inhibition of CDK2
[11] = target: Cyclin-dependent kinase 1 (Homo sapiens, UniProt P06493); assay: Inhibition of CDK1
Sequence of Cyclin-dependent kinase 1 (P06493 whole entry): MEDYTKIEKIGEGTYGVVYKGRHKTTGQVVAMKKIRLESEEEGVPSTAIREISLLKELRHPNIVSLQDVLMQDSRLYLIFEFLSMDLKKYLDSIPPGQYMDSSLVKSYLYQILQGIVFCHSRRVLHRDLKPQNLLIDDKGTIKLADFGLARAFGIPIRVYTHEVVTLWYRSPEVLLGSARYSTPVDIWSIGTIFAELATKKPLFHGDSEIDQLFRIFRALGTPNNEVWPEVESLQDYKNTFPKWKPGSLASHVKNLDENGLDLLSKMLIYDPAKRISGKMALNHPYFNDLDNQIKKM

HT-29 = assay: Cellular uptake in human HT-29 cells measured per mg of protein at 25 kBq after 1 hr; type: ADME, cell-based; conditions: ht-29, 1 h; in short: as §3

remaining at 24 h [1] [%] | remaining at 24 h [2] [%] | logD [3] | remaining at 0.5 h [4] [%] | SUV (Lung) | remaining at 0.5 h [5] [%] | remaining at 24 h [6] [%] | remaining at 0.5 h [7] [%] | Drug uptake (FaDu) [%Idose] | remaining at 24 h [8] [%] | SUV (Liver) | SUV (Kidney) | IC50 [9] [µM] | IC50 [10] [µM] | IC50 [11] [µM] | Drug uptake (HT-29) [%Idose] | Compound
94 | 97 | 1.99 | 97 | 8.43 | 94 | 95 | 98 | 900 | 97 | > 3.2 | > 3.2 | – | – | – | – | Cc1c([124I])c(=O)n(C2CCCC2)c2nc(Nc3ccc(N4CCNCC4)cn3)ncc12
– | – | – | – | – | – | – | – | – | – | – | – | < 0.02 | – | – | – | O=c1ccc2cnc(Nc3ccc(N4CCC(CCCO)CC4)cc3)nc2n1C1CC2CCC1C2 (stereo not drawn)
– | – | – | – | – | – | – | – | – | – | – | – | < 0.02 | > 0.36 | > 0.36 | – | Cc1c(I)c(=O)n(C2CCCC2)c2nc(Nc3ccc(N4CCNCC4)cc3)ncc12
94 | 94 | 2.77 | 92 | 8.67 | 93 | 86 | 93 | – | 96 | > 3.2 | > 3.2 | – | – | – | 750 | Cc1c([124I])c(=O)n(C2CCCC2)c2nc(Nc3ccc(N4CCNCC4)cc3)ncc12

From ChEMBL document CHEMBL1154741, “Radiosynthesis and radiopharmacological evaluation of cyclin-dependent kinase 4 (Cdk4) inhibitors” (Eur J Med Chem, 2010)
